The results in this text go back to ChEMBL document CHEMBL2203099, “Identification of a crucial amino acid in the helix position 6.51 of human tachykinin neurokinin 1 and 3 receptors contributing to the insurmountable mode of antagonism by dual NK₁/NK₃ antagonists” (J Med Chem, 2012).

Residue numbers refer to the chain shown, from its start. Activity calls are given as the source filed them. The calls are words filed in the database; no cut-off is given here.

The target of assay [1] is T1, Neuromedin-K receptor (Homo sapiens, UniProt P29371, Y315F). Description: Competitive inhibition at human NK3 Y315F6.51 mutant expressed in HEK293 cells assessed as decrease in [MePhe7]NKB-induced [3H]IP accumulation after 20 mins. The assay is classed as cell-based. Conditions: read-out: pA2 (converted). The essentials: (§1)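 HEK293 cells transiently expressing human NK3 WT or mutant, labeled with myo-[³H]inositol in LiCl buffer. Antagonist preincubated 20 min at 37 °C, then [MePhe⁷]NKB (0.01 nM–1 μM) added for 45 min at 37 °C. [³H]IP read by SPA beads. Schild analysis of EC50 shift and Emax depression across increasing antagonist concentrations gives pA2, slope and mode of antagonism.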
T1 sequence (P29371 whole entry Y315F): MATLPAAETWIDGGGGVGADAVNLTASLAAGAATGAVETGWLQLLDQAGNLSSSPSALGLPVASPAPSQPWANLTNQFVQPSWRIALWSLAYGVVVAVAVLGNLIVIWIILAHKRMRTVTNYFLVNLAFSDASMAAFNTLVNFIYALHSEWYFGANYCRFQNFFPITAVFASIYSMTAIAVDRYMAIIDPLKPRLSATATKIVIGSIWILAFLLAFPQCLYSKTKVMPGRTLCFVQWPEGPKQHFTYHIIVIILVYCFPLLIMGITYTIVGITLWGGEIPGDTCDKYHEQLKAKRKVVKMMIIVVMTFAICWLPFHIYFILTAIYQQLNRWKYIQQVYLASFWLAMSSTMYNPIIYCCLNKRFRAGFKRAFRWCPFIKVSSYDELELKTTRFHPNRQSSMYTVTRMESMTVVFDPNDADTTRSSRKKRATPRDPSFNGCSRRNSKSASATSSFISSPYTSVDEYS

Assay [2] concerns the target T2, Substance-P receptor (Homo sapiens, UniProt P25103). Description: Displacement of radioligand [3H]SP from wild type human NK1 receptor expressed in HEK293 cells. The assay is classed as cell-based. The gist of the method: (§2)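 Membranes from transiently transfected HEK293 cells, 2.5 μg protein/well, in 50 mM HEPES pH 7.4 with 3 mM MnCl2, phosphoramidon, leupeptin and 0.04% BSA. 10 competitor concentrations (0.0003–10 μM), 90 min at rt. Nonspecific binding with 10 μM NK1 antagonist. Filtration, then scintillation counting. Ki by Cheng–Prusoff. Three experiments, each in duplicate.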

Assay [3] addresses T2, Substance-P receptor. Description: Noncompetitive inhibition of wild type human NK1 receptor expressed in HEK293 cells assessed as decrease in SP1-induced [3H]IP accumulation after 20 mins. The assay is classed as cell-based.
Assay [4] addresses T1, Neuromedin-K receptor. Description: Displacement of radioligand [3H]osanetant at human NK3 Y315F6.51 mutant expressed in HEK293 cells. The assay is classed as cell-based.
Assay [5] addresses T3, Neuromedin-K receptor (Homo sapiens, UniProt P29371).
T3 sequence (P29371 whole entry): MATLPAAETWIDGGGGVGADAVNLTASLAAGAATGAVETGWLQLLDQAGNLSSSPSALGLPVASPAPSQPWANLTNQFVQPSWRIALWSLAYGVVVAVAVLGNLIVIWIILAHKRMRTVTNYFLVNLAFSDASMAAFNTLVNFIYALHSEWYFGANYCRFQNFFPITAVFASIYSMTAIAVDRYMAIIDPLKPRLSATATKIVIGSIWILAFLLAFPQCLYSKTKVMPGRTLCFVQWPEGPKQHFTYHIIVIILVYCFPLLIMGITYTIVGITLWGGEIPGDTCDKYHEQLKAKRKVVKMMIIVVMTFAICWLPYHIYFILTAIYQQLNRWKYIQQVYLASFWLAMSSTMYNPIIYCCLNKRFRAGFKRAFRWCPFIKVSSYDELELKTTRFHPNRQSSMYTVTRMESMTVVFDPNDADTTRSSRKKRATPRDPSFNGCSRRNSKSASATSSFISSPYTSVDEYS
Description: Competitive inhibition at wild type human NK3 expressed in HEK293 cells assessed as decrease in [MePhe7]NKB-induced [3H]IP accumulation after 20 mins. The assay is classed as cell-based. The conditions noted are these: read-out: pA2 (converted). The gist of the method: as §1

Assay [6] concerns the target T3, Neuromedin-K receptor. Description: Displacement of [3H]osanetant from wild type human NK3 receptor expressed in HEK293 cells. The class given is cell-based. (Displacement assays read how much labelled ligand stays bound in the presence of the test substance.)
Assay [7] concerns HEK293. Description: Selectivity ratio of Ki for wild type human NK3 receptor expressed in HEK293 cells to Ki for human NK3 Y315F6.51 mutant expressed in HEK293 cells. The assay is classed as cell-based.
Assay [8] has as its target T4, Substance-P receptor (Homo sapiens, UniProt P25103, F264Y). Description: Displacement of radioligand [3H]SP from human NK1 F264Y6.51 mutant expressed in HEK293 cells. The class given is cell-based. The gist of the method: as §2
For assay [9], the system named is Substance-P receptor (Homo sapiens), P25103 [F264Y]. Description: Noncompetitive inhibition of human NK1 F264Y6.51 mutant receptor expressed in HEK293 cells assessed as decrease in SP1-induced [3H]IP accumulation after 20 mins. The assay is classed as cell-based.
Substance-P receptor (Homo sapiens), P25103 [F264Y], sequence (P25103 whole entry F264Y): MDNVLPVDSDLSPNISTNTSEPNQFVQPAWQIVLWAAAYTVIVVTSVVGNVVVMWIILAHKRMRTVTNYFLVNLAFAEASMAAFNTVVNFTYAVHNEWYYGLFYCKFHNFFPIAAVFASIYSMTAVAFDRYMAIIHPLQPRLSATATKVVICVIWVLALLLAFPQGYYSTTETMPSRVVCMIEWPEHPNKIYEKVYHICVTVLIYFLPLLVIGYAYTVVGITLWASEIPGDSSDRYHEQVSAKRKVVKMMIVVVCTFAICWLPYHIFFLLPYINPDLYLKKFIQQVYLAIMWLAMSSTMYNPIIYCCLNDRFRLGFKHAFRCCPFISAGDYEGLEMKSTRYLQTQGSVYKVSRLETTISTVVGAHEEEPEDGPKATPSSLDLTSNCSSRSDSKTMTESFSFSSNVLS
The target of assay [10] is T2, Substance-P receptor.
The test system of assay [11] is HEK293. Description: Selectivity ratio of Ki for human NK3 Y247W mutant expressed in HEK293 cells to Ki for wild type human NK3 receptor expressed in HEK293 cells. The assay is classed as cell-based.
For assay [12], the system named is HEK293. Description: Selectivity ratio of Ki for human NK3 H316F mutant expressed in HEK293 cells to Ki for wild type human NK3 receptor expressed in HEK293 cells. The assay is classed as cell-based.
Assay [13] has as its target T5, Neuromedin-K receptor (Homo sapiens, UniProt P29371, Y247F). Description: Competitive inhibition at human NK3 Y247F5.38 mutant expressed in HEK293 cells assessed as decrease in [MePhe7]NKB-induced [3H]IP accumulation after 20 mins. Conditions: read-out: pA2 (converted). The class given is cell-based.
Assay [14] has as its system T6, Neuromedin-K receptor (Homo sapiens), P29371 [H316W].
T6 sequence (whole entry): T3 sequence (P29371 whole entry) with H316W
Description: Antagonist activity at human NK3 H316W6.52 mutant expressed in HEK293 cells assessed as decrease in [MePhe7]NKB-induced [3H]IP accumulation after 20 mins. The assay is classed as functional, cell-based. The gist of the method: as §1

The target of assay [15] is Neuromedin-K receptor (Homo sapiens, UniProt P29371, H316F). Description: Displacement of radioligand [3H]osanetant at human NK3 H316F mutant expressed in HEK293 cells. The assay is classed as cell-based.
Neuromedin-K receptor (Homo sapiens, UniProt P29371, H316F), sequence (P29371 whole entry H316F): as the sequence (P29371 whole entry Y315F) above, with F315Y, H316F counted along it
Assay [16] addresses T5, Neuromedin-K receptor. Description: Displacement of radioligand [3H]osanetant at human NK3 Y247F mutant expressed in HEK293 cells. The class given is cell-based.
Assay [17] deals with T7, Neuromedin-K receptor (Homo sapiens), P29371 [Y315F].
T7 sequence (whole entry): T3 sequence (P29371 whole entry) with Y315F
Description: Noncompetitive inhibition at human NK3 Y315F6.51 mutant expressed in HEK293 cells assessed as decrease in [MePhe7]NKB-induced [3H]IP accumulation after 20 mins. The assay is classed as cell-based. The gist of the method:
as §1

The target of assay [18] is Neuromedin-K receptor (Homo sapiens, UniProt P29371, Y247W). Description: Displacement of radioligand [3H]osanetant at human NK3 Y247W mutant expressed in HEK293 cells. The assay is classed as cell-based.
Neuromedin-K receptor (Homo sapiens, UniProt P29371, Y247W), sequence (P29371 whole entry Y247W): as the sequence (P29371 whole entry Y315F) above, with Y247W, F315Y counted along it
Assay [19] has as its target Neuromedin-K receptor (Homo sapiens, UniProt P29371, H316W). Description: Displacement of radioligand [3H]osanetant at human NK3 H316W mutant expressed in HEK293 cells. The class given is cell-based.
For assay [20], the system named is HEK293. Description: Selectivity ratio of Ki for human NK3 Y247F mutant expressed in HEK293 cells to Ki for wild type human NK3 receptor expressed in HEK293 cells. The class given is cell-based.
Assay [21] deals with T4, Substance-P receptor. Description: Partial noncompetitive inhibition of human F264Y6.51 mutant expressed in HEK293 cells assessed as decrease in SP1-induced [3H]IP accumulation after 20 mins. The assay is classed as cell-based. The conditions noted are these: read-out: pA2 (converted).
For assay [22], the target named is T8, Neuromedin-K receptor (Homo sapiens) (UniProt P29371).
T8 sequence (whole entry): T3 sequence (P29371 whole entry)
Description: Noncompetitive inhibition at wild type human NK3 expressed in HEK293 cells assessed as decrease in [MePhe7]NKB-induced [3H]IP accumulation after 20 mins. The assay is classed as cell-based. The essentials: as §1

The test system of assay [23] is T7, Neuromedin-K receptor (Homo sapiens), P29371 [Y315F]. Description: Antagonist activity at human NK3 Y315F6.51 mutant expressed in HEK293 cells assessed as decrease in [MePhe7]NKB-induced [3H]IP accumulation at 10 nM after 20 mins. The assay is classed as functional, cell-based.
In assay [24] the target is Neuromedin-K receptor (Homo sapiens, UniProt P29371, Y247A). Description: Binding affinity to human NK3 Y247A mutant expressed in HEK293 cells.
Neuromedin-K receptor (Homo sapiens, UniProt P29371, Y247A), sequence (P29371 whole entry Y247A): as the sequence (P29371 whole entry Y315F) above, with Y247A, F315Y counted along it

T2 sequence (P25103 whole entry): as the sequence (P25103 whole entry F264Y) above, with Y264F counted along it
T4 sequence (P25103 whole entry F264Y): as the sequence (P25103 whole entry F264Y) above
T5 sequence (P29371 whole entry Y247F): as the sequence (P29371 whole entry Y315F) above, with Y247F, F315Y counted along it
Neuromedin-K receptor (Homo sapiens, UniProt P29371, H316W), sequence (P29371 whole entry H316W): as the sequence (P29371 whole entry Y315F) above, with F315Y, H316W counted along it

By Ki is commonly meant the dissociation constant of the complex between target and ligand, obtained from inhibition or displacement. Low values mean tighter binding, high ones weaker binding. With `Cc1cc(F)ccc1-c1cc(N2CCN(S(C)(=O)=O)CC2)ncc1N(C)C(=O)C(C)(C)c1cc(C(F)(F)F)cc(C(F)(F)F)c1`, the figures for the Kb on Neuromedin-K receptor [1] and at Neuromedin-K receptor [5] were 2.45 nM and 123 nM, respectively. In addition, the Ki at Substance-P receptor [2] stood at 0.4 nM; at Neuromedin-K receptor [4] it was 0.7 nM; at Neuromedin-K receptor [6], 2.4 nM; at Substance-P receptor [8], 1.4 nM. For the same compound, the inhibition entry (on Substance-P receptor [3]; in assay [9]) was “Active” each time. In the assay with HEK293 [7], the Ratio Ki is 3.4.
`Cc1cc(F)ccc1-c1cc(N2CCC3(CC2)OCCS3(=O)=O)ncc1N(C)C(=O)C(C)(C)c1cc(C(F)(F)F)cc(C(F)(F)F)c1`: the Kb was 37.2 nM at Neuromedin-K receptor [1] and 97.7 nM on Neuromedin-K receptor [5]. The Ki on Substance-P receptor [2] was 1.4 nM; at Neuromedin-K receptor [4], 1 nM; at Neuromedin-K receptor [6], 3.5 nM; at Substance-P receptor [8], 1.7 nM. Moreover, the inhibition result (at Substance-P receptor [3]; in [9]) was “Active” in each case. Besides, the Ratio Ki with HEK293 [7] was determined as 3.5.
Turning to `C[C@@H](O[C@H]1OCCN(Cc2n[nH]c(=O)[nH]2)[C@H]1c1ccc(F)cc1)c1cc(C(F)(F)F)cc(C(F)(F)F)c1` [APREPITANT], the inhibition result on Substance-P receptor [3] is “Active”. Besides, the Ki on Neuromedin-K receptor [6] is 454 nM. Also, the T1/2 on Substance-P receptor [10] is 2.57 h.
On Neuromedin-K receptor [6], `COc1ccccc1CN[C@H]1C2CCN(CC2)[C@H]1C(c1ccccc1)c1ccccc1` [CP-96345] registered a Ki of more than 10000 nM.
For `Cc1cc(F)ccc1-c1cc(N2CCN(S(C)(=O)=O)[C@@H](C)C2)ncc1N(C)C(=O)C(C)(C)c1cc(C(F)(F)F)cc(C(F)(F)F)c1`, the Ratio Ki came to 3 with HEK293 [11], 11.6 with HEK293 [12], 8.5 in the assay on HEK293 [7] and 1.1 with HEK293 [20]. The Ki at Substance-P receptor [2] turned out to be 0.3 nM; on Neuromedin-K receptor [4] it was 0.2 nM; on Neuromedin-K receptor [6], 1.7 nM; on Neuromedin-K receptor [15], 19.7 nM; on Neuromedin-K receptor [16], 1.8 nM; on Neuromedin-K receptor [18], 5.1 nM. In addition, the Ki on Neuromedin-K receptor [19] was more than 10000 nM; at Substance-P receptor [8] it was 0.5 nM. Further, the inhibition entry (at Substance-P receptor [3]; in assay [17]; in assay [9]) was “Active” each time. The results for the Kb on Neuromedin-K receptor [13] and at Neuromedin-K receptor [5] were 47.9 nM and 16.2 nM, respectively. In addition, in assay [14], the outcome was inactive.
Take `Cc1cc(F)ccc1-c1cc(N2CCC[C@H]2CO)ncc1N(C)C(=O)C(C)(C)c1cc(C(F)(F)F)cc(C(F)(F)F)c1`: the Kb on Substance-P receptor [21] is 39.8 nM. Also, the Ki on Substance-P receptor [2] is 1.4 nM; at Neuromedin-K receptor [4], 0.6 nM; on Neuromedin-K receptor [6], 1.5 nM; at Substance-P receptor [8], 2.8 nM. Besides, the inhibition entry (in [22]; at Substance-P receptor [3]; in assay [17]) was “Active” each time. Further, in the assay on HEK293 [7], the Ratio Ki amounted to 2.5. Further, the result in [23] was Active.
Consider `Cc1cc(F)ccc1-c1cc(N2CCN(S(C)(=O)=O)C[C@H]2CO)ncc1N(C)C(=O)C(C)(C)c1cc(C(F)(F)F)cc(C(F)(F)F)c1`, for which the Kb on Substance-P receptor [21] was 17 nM. The Ki was found to be 0.7 nM at Substance-P receptor [2], 0.6 nM at Neuromedin-K receptor [4], 1.2 nM at Neuromedin-K receptor [6] and 1.3 nM at Substance-P receptor [8]. The inhibition result (in assay [22]; at Substance-P receptor [3]; in [17]) was “Active” each time. Moreover, the Ratio Ki in the assay with HEK293 [7] was found to be 2. Moreover, the result in assay [23] was Active.
Regarding `[3H]c1cccc(C2(N(C)C(C)=O)CCN(CCC[C@]3(c4ccc(Cl)c(Cl)c4)CCCN(C(=O)c4ccccc4)C3)CC2)c1`, at Neuromedin-K receptor [24], the Kd result is on record as “Not Active”.
For `Cc1cc(F)ccc1-c1cc(N2CC[C@H](O)C2)ncc1N(C)C(=O)C(C)(C)c1cc(C(F)(F)F)cc(C(F)(F)F)c1`, the Kb was 20.9 nM on Neuromedin-K receptor [1] and 120 nM at Neuromedin-K receptor [5]. The Ki at Substance-P receptor [2] stood at 1.3 nM; on Neuromedin-K receptor [4], 2.5 nM; on Neuromedin-K receptor [6], 11.9 nM; at Substance-P receptor [8], 2.1 nM. Also, the inhibition entry (at Substance-P receptor [3]; in [9]) was “Active” throughout. For the same compound, the Ratio Ki in the assay on HEK293 [7] was found to be 4.8.
